ChEMBL document CHEMBL1137650, “An OXA-66/OXA-51-like carbapenemase and possibly an efflux pump are associated with resistance to imipenem in Acinetobacter baumannii” (2007)
Values after ≈ are worked out from the molar mass of the structure shown.

Legend:
Acinetobacter baumannii [1] = test: Antibacterial activity against imipenem-susceptible Acinetobacter baumannii ATCC 19606 by broth dilution method; assay type: functional; settings: ATCC 19606 = CIP 70.34 = JCM 6841
Acinetobacter baumannii [2] = test: Antibacterial activity against imipenem-susceptible Acinetobacter baumannii ab3 by broth dilution method; assay type: functional
Summary of the method: (§1)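 Clinical isolates were collected at three Taiwan hospitals (1993–2003) and grown in tryptic soy broth at 37°C for 18 h. MIC by broth dilution following CLSI recommendations.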

Acinetobacter baumannii [3] = test: Antibacterial activity against imipenem-susceptible Acinetobacter baumannii ab4 by broth dilution method; assay type: functional; summary of the method: as §1
Acinetobacter baumannii [4] = test: Antibacterial activity against imipenem-susceptible Acinetobacter baumannii ab8 by broth dilution method; assay type: functional; summary of the method: as §1
Acinetobacter baumannii [5] = test: Antibacterial activity against imipenem-susceptible Acinetobacter baumannii ab12 by broth dilution method; assay type: functional; summary of the method: as §1
Acinetobacter baumannii [6] = test: Antibacterial activity against imipenem-susceptible Acinetobacter baumannii ab20 by broth dilution method; assay type: functional; summary of the method: as §1
Acinetobacter baumannii [7] = test: Antibacterial activity against imipenem-susceptible Acinetobacter baumannii ab1308 by broth dilution method; assay type: functional
Summary of the method: (§2)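 Clinical A. baumannii isolates collected at three Taiwanese hospitals, routinely grown in tryptic soy broth at 37°C for 18 h. MICs (μg ml⁻¹) were determined by broth dilution following CLSI recommendations, or by Etest strips following the manufacturer's instructions.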

Acinetobacter baumannii [8] = test: Antibacterial activity against imipenem-susceptible Acinetobacter baumannii ab1254 by broth dilution method; assay type: functional; summary of the method: as §1
Acinetobacter baumannii [9] = test: Antibacterial activity against imipenem-susceptible Acinetobacter baumannii ab1316 by broth dilution method; assay type: functional; summary of the method: as §2
Acinetobacter baumannii [10] = test: Antibacterial activity against imipenem-intermediate Acinetobacter baumannii ab1297 by broth dilution method; assay type: functional; summary of the method: as §2
Acinetobacter baumannii [11] = test: Antibacterial activity against imipenem-resistant Acinetobacter baumannii ab1265 by broth dilution method; assay type: functional; summary of the method: as §1
Acinetobacter baumannii [12] = test: Antibacterial activity against imipenem-resistant Acinetobacter baumannii ab1266 by broth dilution method; assay type: functional; summary of the method: as §1
Acinetobacter baumannii [13] = test: Antibacterial activity against imipenem-resistant Acinetobacter baumannii abh9 by broth dilution method; assay type: functional; summary of the method: as §1
Acinetobacter baumannii [14] = test: Antibacterial activity against imipenem-resistant Acinetobacter baumannii abh11 by broth dilution method; assay type: functional; summary of the method: as §1
Acinetobacter baumannii [15] = test: Antibacterial activity against imipenem-resistant Acinetobacter baumannii abh13 by broth dilution method; assay type: functional; summary of the method: as §1
Acinetobacter baumannii [16] = test: Antibacterial activity against imipenem-resistant Acinetobacter baumannii abh14 by broth dilution method; assay type: functional; summary of the method: as §1
Acinetobacter baumannii [17] = test: Antibacterial activity against imipenem-resistant Acinetobacter baumannii abh17 by broth dilution method; assay type: functional; summary of the method: as §1
Acinetobacter baumannii [18] = test: Antibacterial activity against imipenem-resistant Acinetobacter baumannii abh18 by broth dilution method; assay type: functional; summary of the method: as §1
Acinetobacter baumannii [19] = test: Antibacterial activity against imipenem-resistant Acinetobacter baumannii abh20 by broth dilution method; assay type: functional; summary of the method: as §1
Acinetobacter baumannii [20] = test: Antibacterial activity against imipenem-resistant Acinetobacter baumannii abh26 by broth dilution method; assay type: functional; summary of the method: as §1
Acinetobacter baumannii [21] = test: Antibacterial activity against imipenem-resistant Acinetobacter baumannii abh29 by broth dilution method; assay type: functional; summary of the method: as §1
Acinetobacter baumannii [22] = test: Antibacterial activity against imipenem-resistant Acinetobacter baumannii abh36 by broth dilution method; assay type: functional; summary of the method: as §1
Acinetobacter baumannii [23] = test: Antibacterial activity against imipenem-resistant Acinetobacter baumannii abh37 by broth dilution method; assay type: functional; summary of the method: as §1
Acinetobacter baumannii [24] = test: Antibacterial activity against imipenem-resistant Acinetobacter baumannii abh39 by broth dilution method; assay type: functional; summary of the method: as §1
Acinetobacter baumannii [25] = test: Ratio of MIC for Acinetobacter baumannii ISAB ab8(r) to MIC for Acinetobacter baumannii ISAB ab8(r) in presence of […] ug/ml efflux pump inhibitor carbonyl cyanide m-chlorophenyl-hydrazone; assay type: functional
Acinetobacter baumannii [26] = test: Ratio of MIC for Acinetobacter baumannii ISAB ab8(r) to MIC for Acinetobacter baumannii ISAB ab1254(r) in presence of […] ug/ml efflux pump inhibitor carbonyl cyanide m-chlorophenyl-hydrazone; assay type: functional
Escherichia coli [27] = test: Antibacterial activity against Escherichia coli TOP10 by Etest; assay type: functional
Summary of the method: (§3)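 E. coli TOP10 carrying empty pBAD/Myc-His or pBAD/Myc-His with blaOXA-66 cloned from the named strain, grown at 37°C in LB with 50 μg/ml ampicillin to OD600 0.5. Plated on Mueller-Hinton agar with 50 μg/ml ampicillin and 0.002% arabinose for induction. Imipenem MIC read by Etest.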

Escherichia coli [28] = test: Antibacterial activity against Escherichia coli TOP10 expressing imipenem-susceptible Acinetobacter baumannii ab1254 blaoxa-66 gene by Etest; assay type: functional; summary of the method: as §3
Escherichia coli [29] = test: Antibacterial activity against Escherichia coli TOP10 expressing imipenem-resistant Acinetobacter baumannii ab1266 blaoxa-66 gene by Etest; assay type: functional; summary of the method: as §3
Acinetobacter baumannii [30] = test: Antibacterial activity against imipenem-resistant Acinetobacter baumannii ISAB ab8(r) by broth dilution method; assay type: functional
Acinetobacter baumannii [31] = test: Antibacterial activity against imipenem-resistant Acinetobacter baumannii ISAB ab1254(r) by broth dilution method; assay type: functional
Acinetobacter baumannii [32] = test: Antibacterial activity against imipenem-resistant Acinetobacter baumannii ISAB ab1254(r) by broth dilution method in presence of 24 ug/ml efflux pump inhibitor carbonyl cyanide m-chlorophenyl-hydrazone; assay type: functional
Acinetobacter baumannii [33] = test: microbe, parasite or virus in culture; settings: ISAB ab8(r)

Compound | MIC (Acinetobacter baumannii [2]) | MIC (Acinetobacter baumannii [3]) | MIC (Acinetobacter baumannii [4]) | MIC (Acinetobacter baumannii [5]) | MIC (Acinetobacter baumannii [6]) | MIC (Acinetobacter baumannii [7]) | MIC (Acinetobacter baumannii [8]) | MIC (Acinetobacter baumannii [9]) | MIC (Acinetobacter baumannii [10]) | MIC (Acinetobacter baumannii [11]) | MIC (Acinetobacter baumannii [12]) | MIC (Acinetobacter baumannii [13]) | MIC (Acinetobacter baumannii [14]) | MIC (Acinetobacter baumannii [15]) | MIC (Acinetobacter baumannii [16]) | MIC (Acinetobacter baumannii [17]) | MIC (Acinetobacter baumannii [18]) | MIC (Acinetobacter baumannii [19]) | MIC (Acinetobacter baumannii [20]) | MIC (Acinetobacter baumannii [21]) | further results
O=C(O)c1cn(C2CC2)c2cc(N3CCNCC3)c(F)cc2c1=O [CIPROFLOXACIN] | 0.125 µg/mL (≈ 0.377 µM) | 0.25 µg/mL (≈ 0.754 µM) | 0.38 µg/mL (≈ 1.15 µM) | 0.25 µg/mL (≈ 0.754 µM) | 3 µg/mL (≈ 9.05 µM) | > 32 µg/mL | > 32 µg/mL | > 32 µg/mL | > 32 µg/mL | > 32 µg/mL | > 32 µg/mL | > 32 µg/mL | > 32 µg/mL | > 32 µg/mL | > 32 µg/mL | > 32 µg/mL | > 32 µg/mL | > 32 µg/mL | > 32 µg/mL | > 32 µg/mL | MIC (Acinetobacter baumannii [1]): 0.75 µg/mL (≈ 2.26 µM); MIC (Acinetobacter baumannii [22]): > 32 µg/mL; MIC (Acinetobacter baumannii [23]): > 32 µg/mL; MIC (Acinetobacter baumannii [24]): > 32 µg/mL
C[C@@H](O)[C@H]1C(=O)N2C(C(=O)O)=C(SCCNC=N)C[C@H]12 [IMIPENEM ANHYDROUS] | 1 µg/mL (≈ 3.34 µM) | 1 µg/mL (≈ 3.34 µM) | 1 µg/mL (≈ 3.34 µM) | 1 µg/mL (≈ 3.34 µM) | 1.5 µg/mL (≈ 5.01 µM) | 2 µg/mL (≈ 6.68 µM) | 3 µg/mL (≈ 10 µM) | 3 µg/mL (≈ 10 µM) | 8 µg/mL (≈ 26.7 µM) | > 32 µg/mL | > 32 µg/mL | 32 µg/mL (≈ 107 µM) | 32 µg/mL (≈ 107 µM) | 32 µg/mL (≈ 107 µM) | 32 µg/mL (≈ 107 µM) | 32 µg/mL (≈ 107 µM) | 32 µg/mL (≈ 107 µM) | 32 µg/mL (≈ 107 µM) | 32 µg/mL (≈ 107 µM) | 32 µg/mL (≈ 107 µM) | fold change (FC) (Acinetobacter baumannii [25]): 4; fold change (FC) (Acinetobacter baumannii [26]): 8; MIC (Acinetobacter baumannii [1]): 0.38 µg/mL (≈ 1.27 µM); MIC (Acinetobacter baumannii [22]): 32 µg/mL (≈ 107 µM); MIC (Acinetobacter baumannii [23]): 32 µg/mL (≈ 107 µM); MIC (Acinetobacter baumannii [24]): 32 µg/mL (≈ 107 µM); MIC (Escherichia coli [27]): 0.19 µg/mL (≈ 0.635 µM); MIC (Escherichia coli [28]): 0.75 µg/mL (≈ 2.51 µM); MIC (Escherichia coli [29]): 1.5 µg/mL (≈ 5.01 µM); MIC (Acinetobacter baumannii [30]): 256 µg/mL (≈ 855 µM); MIC (Acinetobacter baumannii [31]): 128 µg/mL (≈ 428 µM); MIC (Acinetobacter baumannii [32]): 16 µg/mL; MIC (Acinetobacter baumannii [33]): 64 µg/mL (≈ 214 µM)
CCN1CCN(C(=O)N[C@@H](C(=O)N[C@@H]2C(=O)N3[C@@H]2SC(C)(C)[C@@H]3C(=O)O)c2ccccc2)C(=O)C1=O [PIPERACILLIN] | > 256 µg/mL | > 256 µg/mL | > 256 µg/mL | > 256 µg/mL | > 256 µg/mL | > 256 µg/mL | > 256 µg/mL | > 256 µg/mL | > 256 µg/mL | > 256 µg/mL | > 256 µg/mL | > 256 µg/mL | > 256 µg/mL | > 256 µg/mL | > 256 µg/mL | > 256 µg/mL | > 256 µg/mL | > 256 µg/mL | > 256 µg/mL | > 256 µg/mL | MIC (Acinetobacter baumannii [22]): > 256 µg/mL; MIC (Acinetobacter baumannii [23]): > 256 µg/mL; MIC (Acinetobacter baumannii [24]): > 256 µg/mL
GENTAMICIN | 256 µg/mL | 256 µg/mL | > 256 µg/mL | > 256 µg/mL | > 256 µg/mL | > 256 µg/mL | > 256 µg/mL | > 256 µg/mL | > 256 µg/mL | > 256 µg/mL | > 256 µg/mL | > 256 µg/mL | > 256 µg/mL | > 256 µg/mL | > 256 µg/mL | > 256 µg/mL | > 256 µg/mL | > 256 µg/mL | > 256 µg/mL | > 256 µg/mL | MIC (Acinetobacter baumannii [22]): > 256 µg/mL; MIC (Acinetobacter baumannii [23]): > 256 µg/mL; MIC (Acinetobacter baumannii [24]): > 256 µg/mL
